The text below walks through data of ChEMBL document CHEMBL2331151 (Bioorg Med Chem, 2013).

Each structure is given as a SMILES string.

The nature of data set [1]: AUC (0 to 24 hrs) in Sprague-Dawley rat at 5 mg/kg, po. In kind it is ADME, organism-based. As to conditions: plasma; call rule not given here. Also noted: time < 24 hr, dose 5 mg/kg, route oral. The method, boiled down:
(§1)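 Compound given as a suspension by oral gavage to Sprague–Dawley rats as a single dose (5 mg/kg in the single-dose comparison; doses from 0.1–100 mg/kg in the dose-dependence study).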

In another data set the test system is Liver microsomes. The experiment in a line: Drug metabolism in rat liver microsomes in presence of S9 fractions. In kind it is ADME, Microsome. The method, boiled down:
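Compound incubated with the S-9 fraction of rat liver microsomes to measure in vitro clearance. Primary metabolites formed during the incubation were identified.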

Data set [2] is described as follows: Half life in Sprague-Dawley rat at 5 mg/kg. Also noted: dose 5 mg/kg. The conditions noted are these: in vivo. In kind it is ADME, organism-based.
Data set [3] can be described thus: Oral bioavailability in Sprague-Dawley rat at 5 mg/kg. The conditions noted are these: in vivo. In kind it is ADME, organism-based.
The nature of data set [4]: Cmax in Sprague-Dawley rat at 5 mg/kg, po. In kind it is ADME, organism-based. As to conditions: in vivo. Also noted: dose 5 mg/kg, route oral. The method, boiled down:
as §1

A short description of data set [5]: Cmax in Sprague-Dawley rat at 100 mg/kg, po. The conditions noted are these: in vivo. In kind it is ADME, organism-based. Further details: dose 100 mg/kg, route oral. The method, boiled down:
as §1

Data set [6] can be described thus: Cmax in Sprague-Dawley rat at 30 mg/kg, po. In kind it is ADME, organism-based. Further details: dose 30 mg/kg, route oral. As to conditions: in vivo. The method, boiled down:
as §1

Data set [7] is described as follows: Cmax in Sprague-Dawley rat at 1 mg/kg, po. In kind it is ADME, organism-based. Also noted: dose 1 mg/kg, route oral. As to conditions: in vivo. The method, boiled down:
as §1

A short description of data set [8]: Cmax in Sprague-Dawley rat at 2 mg/kg, po. The conditions noted are these: in vivo. In kind it is ADME, organism-based. Also noted: dose 2 mg/kg, route oral. The method, boiled down:
as §1

A short description of data set [9]: Cmax in Sprague-Dawley rat at 0.3 mg/kg, po. Further details: dose 0.3 mg/kg, route oral. The conditions noted are these: in vivo. In kind it is ADME, organism-based. The method, boiled down: as §1
The nature of data set [10]: Cmax in Sprague-Dawley rat at 0.1 mg/kg, po. In kind it is ADME, organism-based. Further details: dose 0.1 mg/kg, route oral. As to conditions: in vivo. The method, boiled down:
as §1

A short description of data set [11]: AUC (0 to 24 hrs) in Sprague-Dawley rat at 100 mg/kg, po. Further details: time < 24 hr, dose 100 mg/kg, route oral. In kind it is ADME, organism-based. The conditions noted are these: plasma. The method, boiled down: as §1
Data set [12] in a line: AUC (0 to 24 hrs) in Sprague-Dawley rat at 30 mg/kg, po. As to conditions: plasma. In kind it is ADME, organism-based. Also noted: time < 24 hr, dose 30 mg/kg, route oral. The method, boiled down: as §1
Data set [13] can be described thus: AUC (0 to 24 hrs) in Sprague-Dawley rat at 2 mg/kg, po. In kind it is ADME, organism-based. As to conditions: plasma. Further details: time < 24 hr, dose 2 mg/kg, route oral. The method, boiled down: as §1
Data set [14] in a line: AUC (0 to 24 hrs) in Sprague-Dawley rat at 1 mg/kg, po. In kind it is ADME, organism-based. Also noted: time < 24 hr, dose 1 mg/kg, route oral. As to conditions: plasma. The method, boiled down: as §1
Data set [15] can be described thus: AUC (0 to 24 hrs) in Sprague-Dawley rat at 0.3 mg/kg, po. In kind it is ADME, organism-based. Further details: time < 24 hr, dose 0.3 mg/kg, route oral. As to conditions: plasma. The method, boiled down: as §1
Data set [16] in a line: AUC (0 to 24 hrs) in Sprague-Dawley rat at 0.1 mg/kg, po. In kind it is ADME, organism-based. The conditions noted are these: plasma. Further details: time < 24 hr, dose 0.1 mg/kg, route oral. The method, boiled down:
as §1

As to `O=S(=O)(Nc1cc(Cl)c(Oc2cncc(Cl)c2)c(Cl)c1)c1ccc(Cl)cc1Cl`, the AUC(0-t) at 24 h in data set [1] was 4.8 µM·h.

Consider `CCNC(=O)c1cc(NS(=O)(=O)c2cc(C)c(Cl)cc2Cl)ccc1Oc1cncc(Cl)c1`, for which the Drug metabolism entry with Liver microsomes was “Active”. The compound also came in with a half-life in data set [2] of 40 min. In data set [3], this compound showed a bioavailability of 8%. Further, in data set [1], the AUC(0-t) at 24 h turned out to be 1.6 µM·h.

With `O=S(=O)(Nc1ccc(Oc2cnc3ccccc3c2)c(Cl)c1)c1ccc(Cl)cc1Cl`, in data set [4], the highest level (Cmax) was 11 µM. Also, the AUC(0-t) at 24 h in data set [1] was 105 µM·h.

`O=S(=O)(Nc1ccc(Oc2cnc3ccccc3c2)c(F)c1)c1ccc(Cl)cc1Cl` registered a Cmax in data set [4] of 4.8 µM. This compound also showed an AUC(0-t) at 24 h in data set [1] of 82 µM·h.

In [4], `O=S(=O)(Nc1cc(Cl)c(Oc2cnc3ccccc3c2)c(Cl)c1)c1ccc(C(F)(F)F)cc1Cl` displayed a Cmax of 8.5 µM. The compound also returned an AUC(0-t) at 24 h in data set [1] of 112 µM·h.

Take `CC(=O)c1cc(NS(=O)(=O)c2ccc(Cl)cc2Cl)ccc1Oc1cnc2ccccc2c1`: the peak level in data set [4] (Cmax) was 0.92 µM. In data set [1], the AUC(0-t) at 24 h was 3.4 µM·h.

In the case of `N#Cc1cc(NS(=O)(=O)c2ccc(Cl)cc2Cl)ccc1Oc1cncc(Cl)c1`, the AUC(0-t) at 24 h in [1] turned out to be 31 µM·h.

`O=S(=O)(Nc1cc(Cl)c(Oc2cnc3ccccc3c2)c(Cl)c1)c1ccc(Cl)cc1Cl` [INT131]: the Cmax in [5] turned out to be 6.1 µM; in data set [6] it was 4.3 µM; in data set [7] it was 0.39 µM; in data set [8] it was 0.66 µM; in [9] it was 0.13 µM; in data set [10] it was 0.08 µM. In [4], this compound showed a Cmax of 1.1 µM. The AUC(0-t) at 24 h was found to be 100 µM·h in [11]; 71 µM·h in data set [12]; 8.3 µM·h in [13]; 5.1 µM·h in [14]; 2.6 µM·h in [15]; 1.1 µM·h in data set [16]. Moreover, in data set [1], the AUC(0-t) at 24 h is 30 µM·h.
